Calls of active or inactive are those of the source. The calls are words filed in the database; no cut-off is given here.
Assays:
[1] = test system: HT-29; assay: Anti-necroptotic activity in human HT-29 cells assessed as inhibition of TNFalpha/Z-VAD-fmk (TSZ)-induced necroptosis by measuring increase in cell viability by celltiter-glo luminescent cell viability assay; type: functional, cell-based
Method in brief: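 HT-29 cells or MEFs were pretreated with compound or DMSO for 1 h, then stimulated with TNF (20 ng/mL), Smac mimetic (100 nM) and z-VAD. Viability was read as ATP level by CellTiter-Glo (24 h per methods; 40 h per legends). EC50 is the geometric mean of at least two runs ± SEM.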

[2] = target: Activin receptor type-1B (Homo sapiens, UniProt P36896); assay: Inhibition of human ALK4 using ATP as substrate incubated for 120 mins by ADP-glo based luminescence assay
Sequence of Activin receptor type-1B (P36896 whole entry): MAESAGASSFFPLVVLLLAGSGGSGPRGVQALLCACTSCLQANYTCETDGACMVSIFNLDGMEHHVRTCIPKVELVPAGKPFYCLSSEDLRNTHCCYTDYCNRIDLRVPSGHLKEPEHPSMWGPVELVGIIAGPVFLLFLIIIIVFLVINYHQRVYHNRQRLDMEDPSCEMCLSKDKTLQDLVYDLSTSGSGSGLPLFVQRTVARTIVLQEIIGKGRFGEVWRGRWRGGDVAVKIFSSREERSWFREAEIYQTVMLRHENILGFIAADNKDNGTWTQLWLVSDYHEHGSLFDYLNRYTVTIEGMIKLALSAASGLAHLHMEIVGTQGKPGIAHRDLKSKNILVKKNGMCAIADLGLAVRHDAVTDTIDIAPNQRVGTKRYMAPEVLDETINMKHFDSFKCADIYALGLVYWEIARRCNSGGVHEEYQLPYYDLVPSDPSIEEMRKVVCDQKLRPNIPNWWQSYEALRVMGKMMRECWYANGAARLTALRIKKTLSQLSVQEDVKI

[3] = test system: HT-29; assay: Cytotoxicity against human HT-29 cells assessed as cell death at 20 uM by celltiter-glo luminescent cell viability assay; type: cell-based; conditions: ht-29, 20 µM
Method in brief: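 HT-29 cells were given a compound concentration gradient without TSZ stimulation. Viability was read as ATP level by luminescence. Cell death above 30% at 20 µM was scored as significant toxicity.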

[4] = Efflux ratio of apparent permeability across basolateral to apical side over apical to basolateral side in human Caco-2 cells; type: ADME, cell-based
[5] = target: Epidermal growth factor receptor (Homo sapiens, UniProt P00533); assay: Inhibition of EGFR (unknown origin) using FAM-labeled peptide as substrate preincubated for 10 mins followed by substrate addition measured after 60 mins in presence of ATP by caliper mobility shift assay
[6] = target: Receptor-interacting serine/threonine-protein kinase 1 (Homo sapiens) (UniProt Q13546); assay: Inhibition of human RIPK1 using ATP and substrate at 10 uM incubated for 120 mins by ADP-glo based luminescence assay
[7] = target: Receptor-interacting serine/threonine-protein kinase 3 (Homo sapiens, UniProt Q9Y572); assay: Binding affinity to human wild type RIPK3 (M1/Q307) expressed in bacterial expression system by Kinomescan method
Method in brief: (§1)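 KINOMEscan competition binding assay. Kinases were expressed as tags on T7 phage grown in E. coli BL21, or produced in HEK-293 cells and DNA-tagged. Kinase, ligand-loaded streptavidin beads and compound were combined in binding buffer (20% SeaBlock, 0.17x PBS, 0.05% Tween 20, 6 mM DTT) for 1 h at room temperature with shaking. Bound kinase was read by qPCR.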

[8] = test system: Mus musculus; assay: Anti-necroptosis activity against TNFalpha-induced C57BL/6J mouse systemic inflammatory response syndrome model assessed as reduction in lethal shock at 5 mg/kg, ip measured after 15 mins; type: functional, organism-based
Method in brief: (§2)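 C57BL/6 mice were given vehicle (sterile PBS with 40% PEG400) or compound at 5 mg/kg i.p. about 15 min before i.v. mouse TNFa ([…]). Body temperature and survival were monitored. Temperature changes are shown as means ± SEM per group.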

[9] = Apparent permeability of the compound across basolateral to apical side in human Caco-2 cells; type: ADME, cell-based; conditions: read-out: permeability
[10] = target: T1, CYP3A4 (Homo sapiens, UniProt P08684); assay: Inhibition of CYP3A4 (unknown origin) at 10 uM using testosterone as substrate incubated for 20 mins by LC-MS/MS analysis; type: ADME; conditions: probe testosterone
T1 sequence (P08684 whole entry): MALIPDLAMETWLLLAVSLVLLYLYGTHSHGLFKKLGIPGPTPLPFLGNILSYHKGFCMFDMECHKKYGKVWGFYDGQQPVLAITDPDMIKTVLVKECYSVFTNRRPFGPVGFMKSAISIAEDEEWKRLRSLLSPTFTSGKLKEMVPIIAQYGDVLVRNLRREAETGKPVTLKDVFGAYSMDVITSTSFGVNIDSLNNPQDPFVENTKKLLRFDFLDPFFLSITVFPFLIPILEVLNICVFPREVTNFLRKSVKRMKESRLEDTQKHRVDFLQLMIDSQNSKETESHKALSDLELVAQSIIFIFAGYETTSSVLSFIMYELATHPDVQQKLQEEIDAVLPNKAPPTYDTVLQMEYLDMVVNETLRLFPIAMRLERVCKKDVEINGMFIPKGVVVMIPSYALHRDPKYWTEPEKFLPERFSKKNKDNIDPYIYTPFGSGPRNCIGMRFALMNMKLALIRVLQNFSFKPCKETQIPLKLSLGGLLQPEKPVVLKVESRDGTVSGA

[11] = Metabolic stability in mouse liver microsomes assessed as intrinsic clearance by LC-MS/MS analysis; type: ADME, Microsome
[12] = target: Receptor-interacting serine/threonine-protein kinase 2 (Homo sapiens) (UniProt O43353); assay: Inhibition of RIPK2 (unknown origin) at 10 uM
Sequence of Receptor-interacting serine/threonine-protein kinase 2 (Homo sapiens) (O43353 whole entry): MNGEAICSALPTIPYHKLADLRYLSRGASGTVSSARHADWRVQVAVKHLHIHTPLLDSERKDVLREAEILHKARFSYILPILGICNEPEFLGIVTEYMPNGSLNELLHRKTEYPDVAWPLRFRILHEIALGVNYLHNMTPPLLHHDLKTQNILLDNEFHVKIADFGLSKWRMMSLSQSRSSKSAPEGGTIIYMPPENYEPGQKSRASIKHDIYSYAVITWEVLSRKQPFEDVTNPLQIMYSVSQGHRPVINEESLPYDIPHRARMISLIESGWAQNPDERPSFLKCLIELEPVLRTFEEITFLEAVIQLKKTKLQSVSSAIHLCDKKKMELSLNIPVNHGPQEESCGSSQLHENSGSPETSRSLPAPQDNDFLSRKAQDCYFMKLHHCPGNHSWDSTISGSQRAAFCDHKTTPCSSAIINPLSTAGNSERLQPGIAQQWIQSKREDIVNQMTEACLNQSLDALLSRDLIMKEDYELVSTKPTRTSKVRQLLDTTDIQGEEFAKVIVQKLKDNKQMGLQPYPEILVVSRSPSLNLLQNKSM

[13] = target: Receptor-interacting serine/threonine-protein kinase 1 (Homo sapiens, UniProt Q13546); assay: Binding affinity to human wild type RIPK1 (M1/K305) expressed in bacterial expression system by Kinomescan method; method in brief: as §1
[14] = Apparent permeability of the compound across apical to basolateral side in human Caco-2 cells; type: ADME, cell-based; conditions: read-out: permeability
[15] = Metabolic stability in mouse liver microsomes assessed as half life by LC-MS/MS analysis; type: ADME, Microsome
[16] = Protein binding in human plasma by LC-MS/MS analysis; type: ADME, cell-free; conditions: read-out: PPB (converted)
[17] = target: CYP2D6 (Homo sapiens, UniProt P10635); assay: Inhibition of CYP2D6 (unknown origin) at 10 uM incubated for 20 mins by LC-MS/MS analysis; type: ADME
Sequence of CYP2D6 (P10635 whole entry): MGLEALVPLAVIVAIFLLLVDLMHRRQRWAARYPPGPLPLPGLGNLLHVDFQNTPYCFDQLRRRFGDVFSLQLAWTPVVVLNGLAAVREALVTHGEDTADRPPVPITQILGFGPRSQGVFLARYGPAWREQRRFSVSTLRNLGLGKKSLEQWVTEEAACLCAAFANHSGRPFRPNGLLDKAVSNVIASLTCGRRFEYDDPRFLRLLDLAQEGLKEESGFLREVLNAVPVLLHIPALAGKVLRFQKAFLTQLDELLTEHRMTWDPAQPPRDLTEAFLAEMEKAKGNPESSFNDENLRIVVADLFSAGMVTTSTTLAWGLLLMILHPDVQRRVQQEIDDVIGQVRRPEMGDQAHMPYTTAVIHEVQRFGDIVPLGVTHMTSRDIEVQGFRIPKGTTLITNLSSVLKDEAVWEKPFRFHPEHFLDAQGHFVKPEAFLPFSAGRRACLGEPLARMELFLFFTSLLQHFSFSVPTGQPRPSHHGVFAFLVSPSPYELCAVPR

[18] = Protein binding in rat plasma by LC-MS/MS analysis; type: ADME, cell-free; conditions: read-out: PPB (converted)
[19] = test system: Mus musculus; assay: Antiinflammatory activity in TNFalpha-induced C57BL/6J mouse systemic inflammatory response syndrome model assessed as reduction in IL-6 production in serum at 5 mg/kg, ip measured 4 hrs after TNFalpha stimulation by ELISA; type: functional, organism-based
Method in brief: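 C57BL/6 mice were dosed i.p. at 5 mg/kg in PBS/40% PEG400 about 15 min before i.v. mouse TNFa ([…]). Mice were killed 4 h after TNFa and serum IL-6 was measured by ELISA.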

[20] = Protein binding in mouse plasma by LC-MS/MS analysis; type: ADME, cell-free; conditions: read-out: PPB (converted)
[21] = test system: Mus musculus; assay: Anti-necroptosis activity against TNFalpha-induced C57BL/6J mouse systemic inflammatory response syndrome model assessed as reduction in hypothermia at 5 mg/kg, ip measured after 15 mins; type: functional, organism-based; method in brief: as §2
[22] = test system: MEF; assay: Anti-necroptotic activity in mouse MEF cells assessed as inhibition of TNFalpha/Smac mimetic/Z-VAD-fmk (TSZ)-induced necroptosis by measuring increase in cell viability by celltiter-glo luminescent cell viability assay
[23] = target: Voltage-gated inwardly rectifying potassium channel KCNH2 (Homo sapiens, UniProt Q12809); assay: Inhibition of human ERG expressed in CHO-K1 cells by QPatch - automated patch-clamp technology; type: cell-based
[24] = target: CDK4/Cyclin D3 (Homo sapiens, UniProt P11802); assay: Inhibition of CDK4/Cyclin D3 (unknown origin) using FAM-labeled peptide as substrate preincubated for 10 mins followed by substrate addition measured after 60 mins in presence of ATP by caliper mobility shift assay; type: protein-complex assay
[25] = target: Serine/threonine-protein kinase mTOR (Homo sapiens, UniProt P42345); assay: Inhibition of mTOR (unknown origin) using ATP as substrate after 60 mins by Lance ultra assay
[26] = target: Mixed lineage kinase domain-like protein (Homo sapiens) (UniProt Q8NB16); assay: Inhibition of MLKL (unknown origin) polymerization
[27] = Metabolic stability in human liver microsomes assessed as intrinsic clearance by LC-MS/MS analysis; type: ADME, Microsome
[28] = target: Phosphatidylinositol 4,5-bisphosphate 3-kinase catalytic subunit alpha isoform (Homo sapiens, UniProt P42336); assay: Inhibition of human PI3Kalpha using ATP as substrate at 25 uM incubated for 60 mins by ADP-glo based luminescence assay
[29] = target: T1, CYP3A4; assay: Inhibition of CYP3A4 (unknown origin) at 10 uM using midazolam as substrate incubated for 20 mins by LC-MS/MS analysis; type: ADME; conditions: probe midazolam
[30] = target: CYP2C9 (Homo sapiens, UniProt P11712); assay: Inhibition of CYP2C9 (unknown origin) at 10 uM incubated for 20 mins by LC-MS/MS analysis; type: ADME
Sequence of CYP2C9 (P11712 whole entry): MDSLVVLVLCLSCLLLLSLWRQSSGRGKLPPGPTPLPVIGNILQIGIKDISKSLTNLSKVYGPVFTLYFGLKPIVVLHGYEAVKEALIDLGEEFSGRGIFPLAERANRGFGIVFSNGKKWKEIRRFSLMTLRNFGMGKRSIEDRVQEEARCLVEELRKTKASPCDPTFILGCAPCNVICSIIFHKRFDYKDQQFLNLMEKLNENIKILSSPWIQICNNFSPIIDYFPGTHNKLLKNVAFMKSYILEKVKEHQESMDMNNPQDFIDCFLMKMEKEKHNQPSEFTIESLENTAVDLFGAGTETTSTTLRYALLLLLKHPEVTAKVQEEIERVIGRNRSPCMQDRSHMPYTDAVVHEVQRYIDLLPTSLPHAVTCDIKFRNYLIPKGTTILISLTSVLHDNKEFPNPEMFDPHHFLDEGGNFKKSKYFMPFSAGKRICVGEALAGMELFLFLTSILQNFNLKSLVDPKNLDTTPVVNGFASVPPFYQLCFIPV

[31] = target: CYP2C19 (Homo sapiens, UniProt P33261); assay: Inhibition of CYP2C19 (unknown origin) at 10 uM incubated for 20 mins by LC-MS/MS analysis; type: ADME
[32] = target: Serine/threonine-protein kinase B-raf (Homo sapiens, UniProt P15056); assay: Inhibition of BRAF (unknown origin) in presence of ATP by Lanthascreen TR-FRET assay
Sequence of Serine/threonine-protein kinase B-raf (P15056 whole entry): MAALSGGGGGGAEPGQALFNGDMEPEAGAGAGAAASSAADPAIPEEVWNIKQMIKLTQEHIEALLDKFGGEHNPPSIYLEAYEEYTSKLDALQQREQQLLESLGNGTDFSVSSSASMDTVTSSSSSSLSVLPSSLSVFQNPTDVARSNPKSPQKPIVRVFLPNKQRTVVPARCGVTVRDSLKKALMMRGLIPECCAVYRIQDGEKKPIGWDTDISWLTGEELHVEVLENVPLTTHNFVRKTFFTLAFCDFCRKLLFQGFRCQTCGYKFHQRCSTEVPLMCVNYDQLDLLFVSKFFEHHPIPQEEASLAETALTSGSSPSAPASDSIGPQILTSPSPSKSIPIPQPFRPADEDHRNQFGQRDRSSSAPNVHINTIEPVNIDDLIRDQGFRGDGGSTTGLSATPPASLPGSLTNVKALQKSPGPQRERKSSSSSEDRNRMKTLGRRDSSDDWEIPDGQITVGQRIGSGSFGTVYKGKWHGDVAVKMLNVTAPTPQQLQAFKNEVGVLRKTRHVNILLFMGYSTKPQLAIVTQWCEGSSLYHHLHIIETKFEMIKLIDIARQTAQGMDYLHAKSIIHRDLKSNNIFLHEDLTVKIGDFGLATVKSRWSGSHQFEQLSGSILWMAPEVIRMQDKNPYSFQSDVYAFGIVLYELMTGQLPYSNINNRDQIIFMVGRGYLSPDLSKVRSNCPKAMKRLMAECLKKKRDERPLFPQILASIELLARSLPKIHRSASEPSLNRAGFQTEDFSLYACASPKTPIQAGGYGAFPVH

[33] = target: CYP1A2 (Homo sapiens, UniProt P05177); assay: Inhibition of CYP1A2 (unknown origin) at 10 uM incubated for 20 mins by LC-MS/MS analysis; type: ADME
Sequence of CYP1A2 (P05177 whole entry): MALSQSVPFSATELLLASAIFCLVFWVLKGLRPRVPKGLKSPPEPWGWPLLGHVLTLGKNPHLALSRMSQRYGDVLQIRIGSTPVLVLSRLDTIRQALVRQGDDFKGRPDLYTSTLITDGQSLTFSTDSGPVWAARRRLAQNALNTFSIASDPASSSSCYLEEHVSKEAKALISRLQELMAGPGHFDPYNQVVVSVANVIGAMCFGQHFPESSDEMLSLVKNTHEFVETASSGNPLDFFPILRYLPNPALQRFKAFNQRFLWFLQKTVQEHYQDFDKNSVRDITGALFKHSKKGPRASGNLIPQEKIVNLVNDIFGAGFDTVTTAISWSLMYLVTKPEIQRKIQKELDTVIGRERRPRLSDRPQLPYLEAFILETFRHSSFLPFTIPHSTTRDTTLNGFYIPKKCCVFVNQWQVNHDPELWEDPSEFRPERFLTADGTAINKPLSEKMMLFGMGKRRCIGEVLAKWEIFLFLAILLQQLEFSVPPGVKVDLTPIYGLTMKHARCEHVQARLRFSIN

[34] = target: Platelet-derived growth factor receptor alpha (Homo sapiens, UniProt P16234); assay: Inhibition of PDGFRA (unknown origin) using FAM-labeled peptide as substrate preincubated for 10 mins followed by substrate addition measured after 60 mins in presence of ATP by caliper mobility shift assay
Sequence of Platelet-derived growth factor receptor alpha (P16234 whole entry): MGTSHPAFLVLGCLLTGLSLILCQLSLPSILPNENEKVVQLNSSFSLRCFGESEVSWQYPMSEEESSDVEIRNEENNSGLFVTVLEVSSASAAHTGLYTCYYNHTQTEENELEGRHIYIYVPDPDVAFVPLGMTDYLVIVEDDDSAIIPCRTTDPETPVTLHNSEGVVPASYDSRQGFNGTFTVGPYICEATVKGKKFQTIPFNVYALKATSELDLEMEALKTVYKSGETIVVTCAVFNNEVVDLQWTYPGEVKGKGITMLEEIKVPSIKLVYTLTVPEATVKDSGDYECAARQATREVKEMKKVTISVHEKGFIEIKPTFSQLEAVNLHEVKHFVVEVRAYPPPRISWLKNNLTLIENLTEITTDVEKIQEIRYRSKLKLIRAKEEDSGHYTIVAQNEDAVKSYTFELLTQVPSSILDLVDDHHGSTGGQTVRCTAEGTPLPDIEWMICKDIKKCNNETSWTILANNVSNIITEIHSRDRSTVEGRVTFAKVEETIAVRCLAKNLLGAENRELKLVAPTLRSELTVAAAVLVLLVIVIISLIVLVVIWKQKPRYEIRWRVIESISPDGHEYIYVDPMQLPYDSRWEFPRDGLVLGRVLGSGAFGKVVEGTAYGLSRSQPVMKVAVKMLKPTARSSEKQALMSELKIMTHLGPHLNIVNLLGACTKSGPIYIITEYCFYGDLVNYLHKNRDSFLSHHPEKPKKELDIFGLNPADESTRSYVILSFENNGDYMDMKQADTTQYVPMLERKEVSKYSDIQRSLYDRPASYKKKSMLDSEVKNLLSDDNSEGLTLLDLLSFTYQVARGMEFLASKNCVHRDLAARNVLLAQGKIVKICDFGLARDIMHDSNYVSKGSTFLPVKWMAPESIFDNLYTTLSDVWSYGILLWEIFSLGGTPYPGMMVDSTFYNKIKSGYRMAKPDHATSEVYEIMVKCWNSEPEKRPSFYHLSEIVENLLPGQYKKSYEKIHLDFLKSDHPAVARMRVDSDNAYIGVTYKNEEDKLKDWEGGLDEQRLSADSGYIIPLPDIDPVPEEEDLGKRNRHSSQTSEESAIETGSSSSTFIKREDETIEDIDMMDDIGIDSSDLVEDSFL

[35] = Metabolic stability in human liver microsomes assessed as half life by LC-MS/MS analysis; type: ADME, Microsome

CC1COC2(CS(=O)(=O)c3cc4c(Nc5ccc6scnc6c5)ccnc4cc32)O1 (stereo not drawn)
EC50 [1]: 1070 nM

Cc1n[nH]c(Nc2ccnc3cc4c(cc23)S(=O)(=O)C(C)(C)C4=O)c1C
EC50 [1]: > 20000 nM

O=C(O)c1ccc(-c2nc(-c3ccc4c(c3)OCO4)c(-c3ccccn3)[nH]2)cc1
IC50 [2]: 158 nM

O=S1(=O)CCc2cc3nccc(Nc4ccc5scnc5c4)c3cc21
EC50 [1]: 2280 nM

CC1(C)C(=O)c2cc3nccc(Nc4cc(O)ccc4F)c3cc2S1(=O)=O
EC50 [1]: 330 nM
Activity [3]: > 30%

CCC1(C)C(=O)c2cc3nccc(Nc4ccc5scnc5c4)c3cc2S1(=O)=O (stereo not drawn)
EC50 [1]: > 20000 nM

O=S1(=O)CC2(OCCO2)c2cc3nccc(Nc4ccc5scnc5c4)c3cc21
efflux ratio [4]: 0.72
IC50 [5]: > 10000 nM
inhibition [6]: inactive
Kd [7]: 7.2 nM
Activity [8]: Active
EC50 [1]: 420 nM
Papp B→A [9]: 25.3 ×10⁻⁶ cm/s
inhibition at 20 min, 10 µM [10]: 9.6%
CLH [11]: 269 mL/min/kg
inhibition [12]: Active
Kd [13]: 5950 nM
Papp A→B [14]: 35.2 ×10⁻⁶ cm/s
half-life [15]: 20.3 min
fraction unbound [16]: 0.029
inhibition at 20 min, 10 µM [17]: -5.26%
fraction unbound [18]: 0.013
Activity [19]: Active
fraction unbound [20]: 0.027
Activity [21]: Active
IC50 [2]: 3740 nM
EC50 [22]: 540 nM
IC50 [23]: > 30000 nM
IC50 [24]: > 10000 nM
IC50 [25]: > 10000 nM
inhibition [26]: inactive
CLH [27]: 60.5 mL/min/kg
IC50 [28]: 7770 nM
inhibition at 20 min, 10 µM [29]: -13.7%
inhibition at 20 min, 10 µM [30]: -6.33%
inhibition at 20 min, 10 µM [31]: 19.9%
IC50 [32]: 1360 nM
inhibition at 20 min, 10 µM [33]: 37%
IC50 [34]: 152 nM
half-life [35]: 28.8 min

C=C1c2cc3nccc(Nc4ccc5scnc5c4)c3cc2S(=O)(=O)C1(C)C
EC50 [1]: 1030 nM

CC1(C)C(O)(C2CC2)c2cc3nccc(Nc4ccc5scnc5c4)c3cc2S1(=O)=O (stereo not drawn)
EC50 [1]: > 20000 nM

CC1(C)C(=O)c2cc3nccc(Nc4cc(O)c(F)cc4F)c3cc2S1(=O)=O
EC50 [1]: 1030 nM
Activity [3]: > 30%

CC(C)S(=O)(=O)c1ccc2nccc(Nc3ccc4scnc4c3)c2c1
EC50 [1]: 1510 nM
inhibition [12]: Active
EC50 [22]: 2510 nM

O=C1CS(=O)(=O)c2cc3c(Nc4ccc5scnc5c4)ccnc3cc21
EC50 [1]: 3810 nM

Cc1ccc(O)cc1Nc1ccnc2cc3c(cc12)S(=O)(=O)C(C)(C)C3=O
EC50 [1]: 430 nM
Activity [3]: > 30%

O=S1(=O)CC2(COC2)c2cc3nccc(Nc4ccc5scnc5c4)c3cc21
EC50 [1]: > 20000 nM

CC1(C)C(O)c2cc3nccc(Nc4ccc5scnc5c4)c3cc2S1(=O)=O (stereo not drawn)
EC50 [1]: 2190 nM

CC1(O)c2cc3nccc(Nc4ccc5scnc5c4)c3cc2S(=O)(=O)C1(C)C (stereo not drawn)
EC50 [1]: > 20000 nM

CC1(C)C(=O)c2cc3nccc(Nc4n[nH]c5ccc(F)cc45)c3cc2S1(=O)=O
EC50 [1]: > 20000 nM

CC1(C)C(=O)c2cc3nccc(Nc4ccc5scnc5c4)c3cc2S1(=O)=O
EC50 [1]: 2230 nM

CC1(CC2CC2)C(=O)c2cc3nccc(Nc4ccc5scnc5c4)c3cc2S1(=O)=O (stereo not drawn)
EC50 [1]: > 20000 nM

O=S1(=O)CC2(CCCO2)c2cc3nccc(Nc4ccc5scnc5c4)c3cc21 (stereo not drawn)
EC50 [1]: 3960 nM

— ChEMBL document CHEMBL4813992, “Ring closure strategy leads to potent RIPK3 inhibitors” (Eur J Med Chem, 2021)
